In data set [1] the test system is Mus musculus. Nature of the data set: Protection against MPTP-induced DAergic neurotoxicity in C57B/6 mouse model of Parkinson's disease assessed as […] at 20 mg/kg, po observed after 7 days by microscopic analysis. The format is functional, organism-based. A digest of the protocol: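 MPTP mouse model with 20 mg/kg oral dosing; striatal and substantia nigra sections collected 7 days later and stained for tyrosine hydroxylase; striatal TH density and nigral TH-positive neuron counts; mean ± SEM; one-way ANOVA with Tukey's test.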

Data set [2] has as its system Mus musculus. The experiment in a line: Anti-parkinson's activity in MPTP-induced C57Bl/6 mouse model of Parkinson's disease assessed as abnormal movement at 20 mg/kg, po administered for 3 consecutive days prior and subsequent to MPTP administration (four injections of MPTP, 2 h intervals, 20 mg/kg, i.p. injection by coat hanger test. In kind it is functional, organism-based. The essentials:
(§1)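 Mice dosed 20 mg/kg p.o. (or vehicle) for 3 consecutive days before and after MPTP (four i.p. injections, 20 mg/kg, 2 h apart); vertical grid test (turning, descent, total time) and coat-hanger scoring; n = 10–12 per group; mean ± SEM; one-way ANOVA with Tukey's test.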

Data set [3] in a line: Cytotoxicity against mouse BV2 cells assessed as cell viability at 1 uM incubated for 6 hrs by CCK-8 assay relative to control. The format is cell-based, BV-2. The conditions noted are these: read-out: Activity. A digest of the protocol: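 BV-2 cells exposed to compound for 6 h, then viability measured; percent survival reported.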
On the technique in general: Tetrazolium assays rely on reduction of a dye to a coloured formazan, in cell work by metabolically active cells.

The target in data set [4] is T1, Nuclear factor erythroid 2-related factor 2 (Mus musculus) (UniProt Q60795).
T1 sequence (whole entry): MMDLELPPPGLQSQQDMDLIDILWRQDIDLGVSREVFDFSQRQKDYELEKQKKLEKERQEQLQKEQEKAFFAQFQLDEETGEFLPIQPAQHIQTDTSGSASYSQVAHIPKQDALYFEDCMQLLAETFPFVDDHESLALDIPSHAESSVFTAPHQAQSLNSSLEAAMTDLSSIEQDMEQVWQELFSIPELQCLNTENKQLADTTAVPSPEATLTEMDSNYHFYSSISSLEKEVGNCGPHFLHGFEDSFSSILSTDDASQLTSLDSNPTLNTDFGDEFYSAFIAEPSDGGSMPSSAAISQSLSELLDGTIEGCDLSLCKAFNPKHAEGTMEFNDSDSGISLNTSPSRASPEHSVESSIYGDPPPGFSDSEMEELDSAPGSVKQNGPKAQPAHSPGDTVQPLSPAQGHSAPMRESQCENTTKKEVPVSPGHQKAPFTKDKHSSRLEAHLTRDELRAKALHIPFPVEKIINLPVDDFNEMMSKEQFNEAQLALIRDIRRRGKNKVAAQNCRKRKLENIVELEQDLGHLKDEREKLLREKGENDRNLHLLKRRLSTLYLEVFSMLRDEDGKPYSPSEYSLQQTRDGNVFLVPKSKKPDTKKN
The experiment in a line: Activation of Nrf2 in mouse BV-2 cells assessed as increase in nuclear Nrf2 level at 0.3 uM by Western blot analysis relative to control. In kind it is cell-based. A digest of the protocol:
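BV-2 microglia treated 0.3–10 μM; Nrf2 measured by Western blot in nuclear extracts and whole-cell lysates; at least duplicate cultures, averaged, expressed as fold of untreated control ± SEM; paired t test.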
(A western blot detects proteins with antibodies after separation by electrophoresis.)

Data set [5] deals with T1, Nuclear factor erythroid 2-related factor 2 (Mus musculus). Nature of the data set: Activation of Nrf2 in mouse BV-2 cells assessed as upregulation of HO-1 mRNA expression at 1 to 10 uM incubated for 3 hrs by RT-qPCR analysis relative to control. In kind it is cell-based. A digest of the protocol:
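BV-2 cells exposed to a range of concentrations for 3 h; HO-1, GCLM and GCLC mRNA quantified by RT-qPCR, normalized to β-actin; at least duplicate cultures, fold of untreated control ± SEM; paired t test.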

In a further data set the test system is SH-SY5Y. The experiment in a line: Antioxidant activity in human SH-SY5Y cells assessed as increase in NQO1 level at 0.3 to 3 uM incubated for 6 to 24 hrs by Western blot analysis relative to control. The format is functional. The essentials: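 SH-SY5Y neuroblastoma cells treated for 6 or 24 h, then harvested; NQO1, GCLM, GCLC protein by Western blot with β-actin loading control; at least duplicate cultures, averaged, fold of untreated control ± SEM; paired t test.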

Data set [6] concerns Mus musculus. Nature of the data set: Anti-parkinson's activity in MPTP-induced C57Bl/6 mouse model of Parkinson's disease assessed as restoration of total time at 20 mg/kg, po administered for 3 consecutive days prior and subsequent to MPTP administration (four injections of MPTP, 2 h intervals, 20 mg/kg, i.p. injection by vertical grid test. In kind it is functional, organism-based. A digest of the protocol:
as §1

One molecule from ChEMBL document CHEMBL4304782, “Antioxidant, Anti-inflammatory, and Neuroprotective Effects of Novel Vinyl Sulfonate Compounds as Nrf2 Activator” (ACS Med Chem Lett, 2019) can be followed below.

The source made the active and inactive calls. The calls are words filed in the database; no cut-off is given here.

As to `COc1ccccc1OS(=O)(=O)/C=C/c1ccccc1Cl`, the result with Mus musculus [1], in the data set on Mus musculus [2] and in the data set on Mus musculus [6] was Active. Moreover, the viability at 6 h, 1 µM in data set [3] was found to be 98%. In addition, the fold change (FC) was 4 in data set [4], 10.7 in data set [5] and 4.7 in the data set with SH-SY5Y.
